# Experimental data gathered from unrelated publications.
# Each line is one published result; the experiments were not run side by side.
SMILES,tested on,assay,test system,conditions,measurement,result
COc1cc(C(=O)c2nc(-c3cccc4[nH]ccc34)c[nH]2)cc(OC)c1OC,,chemical stability,PBS,"5 µM, pH 6",half-life,> 1020 min
CC[C@H](C)[C@H](NC(=O)[C@H](Cc1ccccc1)NC(=O)[C@H](CCC(=O)O)NC(=O)[C@H](CCCCN)NC(=O)[C@H](C)NC(=O)[C@H](C)NC(=O)[C@H](CCC(N)=O)NC(=O)CNC(=O)[C@H](CCC(=O)O)NC(=O)[C@H](CC(C)C)NC(=O)[C@H](Cc1ccc(O)cc1)NC(=O)[C@H](CO)NC(=O)[C@H](CO)NC(=O)[C@@H](NC(=O)[C@H](CC(=O)O)NC(=O)[C@H](CO)NC(=O)[C@@H](NC(=O)[C@H](Cc1ccccc1)NC(=O)[C@@H](NC(=O)CNC(=O)[C@H](CCC(=O)O)NC(=O)[C@H](C)NC(=O)N(N)Cc1c[nH]cn1)[C@@H](C)O)[C@@H](C)O)C(C)C)C(=O)N[C@@H](C)C(=O)N[C@@H](Cc1c[nH]c2ccccc12)C(=O)N[C@@H](CC(C)C)C(=O)N[C@H](C(=O)N[C@@H](CCCNC(=N)N)C(=O)NCC(=O)N[C@@H](CCCNC(=N)N)C(=O)NCC(=O)O)C(C)C,,,"male CD-1 mouse, plasma","intravenous, 1 mg/kg, single dose",AUC(0-inf),2400 ng·h/mL
CC(=O)c1c(C)c2cnc(Nc3ccc(C4CCN(CCS(C)(=O)=O)CC4)cn3)nc2n(C2CCCC2)c1=O,,metabolic stability,"rat, liver S9",,half-life,866 min
CC(C)=CCC[C@](C)(O[C@@H]1O[C@H](CO)[C@@H](O)[C@H](O)[C@H]1O)[C@H]1CC[C@]2(C)[C@@H]1[C@H](O)C[C@@H]1[C@@]3(C)CC[C@H](O)C(C)(C)[C@@H]3CC[C@]12C,,,"mouse, plasma","intravenous, 2 mg/kg",AUC(0-t),1080 ng·h/mL
O=C(Nc1ccc([N+](=O)[O-])cc1Cl)c1cc(Cl)ccc1O,HeLa-ACE2,"cell growth or viability, ATP luminescence",,72 h,CC50,8.73 µM
CC(C)CC(=O)OC[C@H]1O[C@@](C#N)(c2ccc3c(N)ncnn23)[C@H](O)[C@@H]1O,,metabolic stability,"rat, blood","5 µM, whole blood",half-life,0.761 min
N=C(N)NCCC[C@H](NC(=O)[C@H](Cc1ccccc1)NC(=O)[C@H](CCC(N)=O)NC(=O)OCc1ccccc1)C(=O)c1nccs1,,,"female C57BL/6 mouse, plasma","intranasal, 5 mg/kg",AUC(0-inf),129 ng·h/mL
Cc1c2ccncc2c(C)c2c1[nH]c1ccccc12,NCI-H187,"cell growth or viability, resazurin",,5 days,IC50,10.7 µM
Cc1[nH]c(C)c(S(=O)(=O)Nc2ccc(S(F)(F)(F)(F)F)cc2)c1C(=O)N1CCC(F)(F)C1,,metabolic stability,"rat, liver microsomes",,half-life,17.6 min
